Measurements from ChEMBL document CHEMBL1122163, “4-hydroxyquinoline-3-carboxylic acids as inhibitors of cell respiration. 2. Quantitative structure-activity relationship of dehydrogenase enzyme and Ehrlich ascites tumor cell inhibitions” (J Med Chem, 1982).
Activity calls are given as the source filed them. The rule behind the calls is not given here.

Experiments:
[1] = tested on: L-lactate dehydrogenase, skeletal muscle M4 (Oryctolagus cuniculus); test: Ability to inhibit skeletal muscle LDH (LDH-M4); Inactive; conditions: Muscle tissue
[2] = biological target: T1, Malate dehydrogenase, cytoplasmic (Sus scrofa) (UniProt P11708); test: Ability to inhibit cytoplasmic malate dehydrogenase; Inactive
T1 sequence (whole entry): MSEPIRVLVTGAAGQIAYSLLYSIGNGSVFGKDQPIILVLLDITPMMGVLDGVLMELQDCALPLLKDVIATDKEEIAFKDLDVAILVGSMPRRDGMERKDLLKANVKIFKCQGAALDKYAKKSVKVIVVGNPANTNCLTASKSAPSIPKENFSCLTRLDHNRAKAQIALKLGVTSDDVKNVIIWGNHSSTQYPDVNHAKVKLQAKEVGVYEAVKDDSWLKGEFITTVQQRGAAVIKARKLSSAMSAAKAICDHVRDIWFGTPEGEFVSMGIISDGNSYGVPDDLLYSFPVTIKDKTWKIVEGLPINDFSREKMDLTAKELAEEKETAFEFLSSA
Method in brief: (§1)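 Pig heart enzyme (cytoplasmic or mitochondrial form), diluted in 0.05 M Tris pH 7.4 with 1% BSA to give 0.022–0.027 OD/min at 340 nm. Cuvette holds 0.05 M Tris pH 8.4, L-malate, NAD+ and Me2SO ± inhibitor. Equilibrated at 25 °C, then started with enzyme. Five inhibitor concentrations in triplicate; I50 from least-squares dose-response line.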

[3] = biological target: T2, Malate dehydrogenase, mitochondrial (Sus scrofa) (UniProt P00346); test: Ability to inhibit mitochondrial malate dehydrogenase; Inactive
T2 sequence (whole entry): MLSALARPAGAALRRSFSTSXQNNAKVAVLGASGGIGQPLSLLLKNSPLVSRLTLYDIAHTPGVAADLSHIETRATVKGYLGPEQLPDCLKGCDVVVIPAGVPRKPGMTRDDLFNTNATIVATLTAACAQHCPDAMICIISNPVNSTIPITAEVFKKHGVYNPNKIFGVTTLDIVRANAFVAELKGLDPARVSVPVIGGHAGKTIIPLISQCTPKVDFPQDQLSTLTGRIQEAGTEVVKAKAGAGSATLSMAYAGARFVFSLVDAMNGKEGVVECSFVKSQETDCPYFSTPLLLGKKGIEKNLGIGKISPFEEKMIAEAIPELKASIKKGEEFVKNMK
Method in brief: as §1

Q: What does the source list for `O=C(O)c1cnc2cc(OCCOc3ccccc3)ccc2c1O`?
A: pI50 [1]: inactive; pI50 [2]: inactive

Q: Which pI50 [1] does the source give for `O=C(O)c1cnc2cc(OCCc3ccc(Oc4ccccc4)cc3)ccc2c1O` here?
A: inactive

Q: Which results are given for `O=C(O)c1cnc2cc(OCCc3ccc(F)cc3)ccc2c1O`?
A: pI50 [1]: inactive; pI50 [2]: inactive

Q: With `NC(=O)c1ccc2c(O)c(C(=O)O)cnc2c1` as the compound, how does the pI50 [1] read?
A: inactive

Q: With `O=C(O)c1cnc2cc(OCCOc3ccc4ccccc4c3)ccc2c1O` as the compound, how does the pI50 [1] read?
A: inactive

Q: What about the pI50 [2] of the same compound?
A: inactive

Q: What does the source list for `O=C(O)c1cnc2cc(OCc3ccc(Cl)c(Cl)c3)ccc2c1O`?
A: pI50 [1]: inactive; pI50 [2]: inactive

Q: How did the pI50 [3] turn out when `COc1ccc2c(O)c(C(=O)O)cnc2c1` was run?
A: inactive

Q: And the pI50 [1]?
A: inactive

Q: What about the pI50 [2] of the same compound?
A: inactive

Q: How did the pI50 [1] turn out when `O=C(O)c1cnc2cc(OCCOc3ccc(Oc4ccccc4)cc3)ccc2c1O` was run?
A: inactive

Q: What does the source list for `O=C(O)c1cnc2cc(OCCOc3ccc(F)cc3)ccc2c1O`?
A: pI50 [1]: inactive; pI50 [2]: inactive

Q: Which results are given for `O=C(O)c1cnc2cc(OCc3ccccc3)ccc2c1O`?
A: pI50 [1]: inactive; pI50 [2]: inactive

Q: `O=C(O)c1cnc2cc(F)ccc2c1O` was tested. Which pI50 [1] did it give?
A: inactive

Q: What does the source list for `O=C(O)c1cnc2cc(OCc3ccc(F)cc3)ccc2c1O`?
A: pI50 [1]: inactive; pI50 [2]: inactive

Q: Which results are given for `O=C(O)c1cnc2cc(OCc3ccc(Br)cc3)ccc2c1O`?
A: pI50 [1]: inactive; pI50 [2]: inactive

Q: For `O=C(O)c1cnc2cc(OCc3ccc4ccccc4c3)ccc2c1O`, which pI50 [1] is on record?
A: inactive

Q: What about the pI50 [2] of the same compound?
A: inactive

Q: Which results are given for `O=C(O)c1cnc2cc(OCc3c(Cl)c(Cl)c(Cl)c(Cl)c3Cl)ccc2c1O`?
A: pI50 [1]: inactive; pI50 [2]: inactive

Q: `O=C(O)c1cnc2ccccc2c1O` was tested. Which pI50 [3] did it give?
A: inactive

Q: What about the pI50 [1] of the same compound?
A: inactive

Q: And the pI50 [2]?
A: inactive

Q: Which pI50 [1] does the source give for `O=C(O)c1cnc2cc(OCc3cccc4ccccc34)ccc2c1O` here?
A: inactive

Q: What about the pI50 [2] of the same compound?
A: inactive

Q: With `O=C(O)c1cnc2cc(OCCOc3ccc(Br)cc3)ccc2c1O` as the compound, how does the pI50 [1] read?
A: inactive

Q: And the pI50 [2]?
A: inactive

Q: With `O=C(O)c1cnc2cc(OCCc3ccc4ccccc4c3)ccc2c1O` as the compound, how does the pI50 [1] read?
A: inactive

Q: Which pI50 [1] does the source give for `O=C(O)c1cnc2cc(OCCc3ccccc3)ccc2c1O` here?
A: inactive
